Drawing on ChEMBL document CHEMBL1152958 (Bioorg Med Chem, 2009), this text covers IC50 and inhibition for twelve compounds.

Test [1] addresses T1, Polyunsaturated fatty acid 5-lipoxygenase (Homo sapiens, UniProt P09917).
T1 sequence (P09917 whole entry): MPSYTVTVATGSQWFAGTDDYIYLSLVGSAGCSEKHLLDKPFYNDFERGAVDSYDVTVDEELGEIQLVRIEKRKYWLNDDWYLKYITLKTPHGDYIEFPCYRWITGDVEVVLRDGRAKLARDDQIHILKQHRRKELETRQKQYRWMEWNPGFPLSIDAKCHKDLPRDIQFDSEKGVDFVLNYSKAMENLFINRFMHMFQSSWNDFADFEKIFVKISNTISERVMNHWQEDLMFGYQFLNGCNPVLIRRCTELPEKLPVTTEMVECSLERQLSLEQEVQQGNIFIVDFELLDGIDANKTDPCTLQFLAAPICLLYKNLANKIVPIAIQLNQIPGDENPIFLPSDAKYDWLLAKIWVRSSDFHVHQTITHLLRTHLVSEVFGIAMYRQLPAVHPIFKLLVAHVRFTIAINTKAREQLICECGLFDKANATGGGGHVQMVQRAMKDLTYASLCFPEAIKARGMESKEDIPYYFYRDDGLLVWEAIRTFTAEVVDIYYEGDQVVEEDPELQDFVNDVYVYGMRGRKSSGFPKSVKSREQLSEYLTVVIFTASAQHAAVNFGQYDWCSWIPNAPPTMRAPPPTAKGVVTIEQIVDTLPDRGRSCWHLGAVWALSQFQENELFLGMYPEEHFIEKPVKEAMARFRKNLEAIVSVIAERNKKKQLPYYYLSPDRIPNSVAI
In words: Inhibition of 5LOX-mediated LTB4 formation in stimulated human polymorphonuclear leukocytes. The method in brief:
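5-LOX-mediated LTB4 formation was measured in stimulated human polymorphonuclear leukocytes in 96-well format. For IC50, at least 3 concentrations were tested in at least 3 independent experiments, each in duplicate, and IC50 was derived from a semilogarithmic dose plot. Results are given as means ± S.D.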

In test [2] the target is T2, Polyunsaturated fatty acid 5-lipoxygenase (Homo sapiens) (UniProt P09917).
T2 sequence (whole entry): T1 sequence (P09917 whole entry)
In words: Inhibition of 5LOX-mediated LTB4 formation in stimulated human polymorphonuclear leukocytes at 8 uM. The method in brief:
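5-LOX-mediated LTB4 formation was measured in stimulated human polymorphonuclear leukocytes in 96-well format. […] For IC50, at least 3 concentrations were tested in at least 3 independent experiments, each in duplicate, and IC50 was derived from a semilogarithmic dose plot. Results are given as means ± S.D.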

Test [3] concerns the target T3, Prostaglandin G/H synthase 2 (Ovis aries) (UniProt P79208).
T3 sequence (whole entry): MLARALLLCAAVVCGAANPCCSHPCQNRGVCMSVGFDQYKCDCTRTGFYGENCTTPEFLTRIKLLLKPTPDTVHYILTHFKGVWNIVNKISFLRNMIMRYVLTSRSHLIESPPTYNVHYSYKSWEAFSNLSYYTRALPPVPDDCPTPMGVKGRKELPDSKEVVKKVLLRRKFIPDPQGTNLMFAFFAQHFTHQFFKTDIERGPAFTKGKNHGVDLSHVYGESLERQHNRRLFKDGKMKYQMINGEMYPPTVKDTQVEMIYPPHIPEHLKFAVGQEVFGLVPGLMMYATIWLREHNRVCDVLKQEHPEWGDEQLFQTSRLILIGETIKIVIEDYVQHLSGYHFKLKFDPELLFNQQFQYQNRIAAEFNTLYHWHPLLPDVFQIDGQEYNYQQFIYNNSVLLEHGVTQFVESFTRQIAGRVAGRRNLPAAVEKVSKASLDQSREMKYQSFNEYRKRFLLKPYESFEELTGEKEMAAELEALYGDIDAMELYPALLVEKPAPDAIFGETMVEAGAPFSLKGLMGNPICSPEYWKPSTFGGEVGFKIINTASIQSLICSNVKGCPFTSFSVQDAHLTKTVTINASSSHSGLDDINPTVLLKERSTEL
Put plainly: Inhibition of COX2 in sheep placental vesicle at 8 uM by enzyme immunoassay.

Test [4] deals with T4, Prostaglandin G/H synthase 2 (Ovis aries, UniProt P79208).
T4 sequence (P79208 whole entry): T3 sequence (whole entry)
Put plainly: Inhibition of COX2 in sheep placental vesicle by enzyme immunoassay.

Test [5] concerns the target T5, Prostaglandin G/H synthase 1 (Ovis aries) (UniProt P05979).
T5 sequence (whole entry): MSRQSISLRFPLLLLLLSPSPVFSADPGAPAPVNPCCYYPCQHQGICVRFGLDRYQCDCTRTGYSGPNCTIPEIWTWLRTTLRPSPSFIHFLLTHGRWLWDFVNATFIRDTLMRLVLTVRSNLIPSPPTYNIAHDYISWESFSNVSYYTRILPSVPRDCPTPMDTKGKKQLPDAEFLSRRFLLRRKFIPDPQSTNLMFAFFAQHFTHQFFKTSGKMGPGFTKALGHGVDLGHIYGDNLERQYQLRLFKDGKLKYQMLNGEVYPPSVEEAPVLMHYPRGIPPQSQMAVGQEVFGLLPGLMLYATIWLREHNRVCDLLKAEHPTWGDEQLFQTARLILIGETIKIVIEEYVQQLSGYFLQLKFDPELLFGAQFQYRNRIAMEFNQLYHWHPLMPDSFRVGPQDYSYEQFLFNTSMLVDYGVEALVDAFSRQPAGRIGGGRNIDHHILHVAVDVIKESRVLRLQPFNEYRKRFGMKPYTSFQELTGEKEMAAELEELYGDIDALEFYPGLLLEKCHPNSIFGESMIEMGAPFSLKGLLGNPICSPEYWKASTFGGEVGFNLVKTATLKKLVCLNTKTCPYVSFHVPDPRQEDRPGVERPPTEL
Put plainly: Inhibition of COX1 in ram seminal vesicle at 8 uM by enzyme immunoassay. Type of test: tissue-based.

For test [6], the target named is T6, Prostaglandin G/H synthase 1 (Ovis aries, UniProt P05979).
T6 sequence (P05979 whole entry): T5 sequence (whole entry)
Put plainly: Inhibition of COX1 in ram seminal vesicle by enzyme immunoassay. A digest of the protocol: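 PGE2, the main arachidonic acid metabolite, was quantified by competitive enzyme immunoassay.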

In general, IC50 refers to the concentration needed to halve the response being measured. A word on the inhibition: it is the change of the read-out against control, counted positive when it falls. Lower therefore signals little suppression.

Some results are limits rather than exact numbers.

Consider `CCCc1ccc(O)c(-c2ccc(O)c(CCC)c2)c1`, for which the values for the IC50 in test [1] (read-out: IC50), in test [4] (read-out: IC50) and in test [6] (read-out: IC50) were 1700 nM, 2100 nM and 800 nM, respectively. Also, the results for the inhibition in test [2], in test [3] and in test [5] were 99.9%, 81.6% and 89.6%, respectively.
As to `C=CCc1ccc(O)c(-c2ccc(OC)c(CC=C)c2)c1` [METHYLHONOKIOL], the IC50 was 1500 nM in test [1] (read-out: IC50), 60 nM in test [4] (read-out: IC50) and 100 nM in test [6] (read-out: IC50). In addition, the figures for the inhibition in test [2], in test [3] and in test [5] were 96.4%, 95.3% and 90.8%, respectively.
Regarding `COc1ccc(-c2cc(CC3CO3)ccc2O)cc1CC1CO1` (centres undefined), the IC50 entry in test [1], in test [4] and in test [6] was “Not Active” each time.
Consider `C=CCc1ccc(O)c(-c2ccc(O)c(CC=C)c2)c1` [HONOKIOL], for which the IC50 in test [1] (read-out: IC50) came to 4200 nM; in test [4] (read-out: IC50), 2100 nM; in test [6] (read-out: IC50) it was 1800 nM. Also, the inhibition in test [2] turned out to be 94%; in test [3] it was 88.3%; in test [5], 91%.
As for `C=CCc1ccc(OC(C)=O)c(-c2ccc(OC(C)=O)c(CC=C)c2)c1`, in test [1] (read-out: IC50), the IC50 stood at 4500 nM. For the same compound, the inhibition in test [2] was found to be 64.9%; in test [3] it was 13.8%; in test [5], 6.8%.
Take `C=CCc1ccc(O)c(-c2ccc(OC)c(/C=C\C)c2)c1`: the IC50 in test [1] (read-out: IC50) was found to be 1100 nM; in test [4] (read-out: IC50), 900 nM; in test [6] (read-out: IC50) it was 2800 nM. The inhibition is 99.9% in test [2], 62.7% in test [3] and 68.6% in test [5].
With `C=CCc1ccc(O)c(-c2ccc(O)c(/C=C/C)c2)c1`, the IC50 worked out at 1000 nM in test [1] (read-out: IC50), 2700 nM in test [4] (read-out: IC50) and 600 nM in test [6] (read-out: IC50). Moreover, the inhibition in test [2] was determined as 100%; in test [3] it was 75.1%; in test [5] it was 84.8%.
As for `C=CCc1ccc(OC)c(-c2ccc(OC)c(CC=C)c2)c1`, the IC50 in test [1] (read-out: IC50) is 15000 nM; in test [4] (read-out: IC50) it was 7700 nM; in test [6] (read-out: IC50) it was 11400 nM. Further, the inhibition in test [2] worked out at 27.8%; in test [3], 47.8%; in test [5] it was 45.1%.
Consider `C=CCc1ccc(OC(C)=O)c(-c2ccc(OC)c(CC=C)c2)c1`, for which the IC50 worked out at 2200 nM in test [1] (read-out: IC50) and 4900 nM in test [4] (read-out: IC50). In addition, the values for the inhibition in test [2], in test [3] and in test [5] were 76.3%, 56.3% and 18%, respectively.
`CCCc1ccc(OC)c(-c2ccc(OC)c(CCC)c2)c1`: the inhibition in test [2] was determined as 24.4%; in test [3], 49.4%; in test [5] it was 27.3%. The IC50 was 6900 nM in test [4] (read-out: IC50) and above 20000 nM in test [6] (read-out: IC50).
On to `C=CCc1ccc(O)c(-c2ccc(OC)c(/C=C/C)c2)c1`, for which the results for the IC50 in test [1] (read-out: IC50), in test [4] (read-out: IC50) and in test [6] (read-out: IC50) were 2100 nM, 200 nM and 700 nM, respectively. Also, the inhibition in test [2] amounted to 99.3%; in test [3], 81.5%; in test [5], 80.5%.
Turning to `CCCc1ccc(O)c(-c2ccc(OC)c(CCC)c2)c1`, the IC50 in test [1] (read-out: IC50) is 1400 nM; in test [6] (read-out: IC50), 7700 nM. For the same compound, the values for the inhibition in test [2], in test [3] and in test [5] were 97.1%, 11.6% and 56.5%, respectively.
